The values below come from ChEMBL document CHEMBL2057204, “Synthesis, biological evaluation, and molecular docking studies of N-((1,3-diphenyl-1H-pyrazol-4-yl)methyl)aniline derivatives as novel anticancer agents” (Bioorg Med Chem, 2012).

The term IC50 denotes the point on the concentration scale where inhibition reaches its midpoint. Read a low IC50 as inhibition by little substance.

Test [1] concerns the target Cyclin-dependent kinase 2/cyclin E1 (Homo sapiens, UniProt P24941). Put plainly: Inhibition of CDK2/cyclin E. Type of test: protein-complex assay.
In test [2] the test system is B16-F10. Put plainly: Antiproliferative activity against mouse B16F10 cells after 48 hrs by MTT assay. It counts as functional, cell-based. Particulars: B16-F10, 48 h. The method, boiled down: (§1)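 Cells grown to log phase in RPMI 1640 with 10% FBS, diluted to 2 × 10⁴ cells/mL in complete medium and seeded into 96-well plates. Plates held 24 h at 37 °C, 5% CO₂ before compound exposure. After a 4 h incubation, absorbance read at 570 nm on a microplate reader. Three replicate wells per concentration; each assay run at least three times; IC₅₀ reported.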
On the technique in general: Formazan colour is commonly taken as a measure of viable cells.

For test [3], the system named is MCF7. Nature of the test: Antiproliferative activity against human MCF7 cells after 48 hrs by MTT assay. It counts as functional, cell-based. Particulars: MCF7, 48 h. The procedure, abridged: as §1

Turning to `Fc1ccc(NCc2cn(-c3ccccc3)nc2-c2ccc(Cl)cc2)cc1`, the IC50 in test [1] amounted to 0.98 µM; in test [2], 2.12 µM; in test [3] it was 1.88 µM.

As to `Clc1ccc(NCc2cn(-c3ccccc3)nc2-c2ccc(Cl)cc2)cc1`, the IC50 was found to be 1.18 µM in test [1], 2.45 µM in test [2] and 2.28 µM in test [3].

For `Clc1ccc(-c2nn(-c3ccccc3)cc2CNc2ccc(Br)cc2)cc1`, the results for the IC50 in test [1], in test [2] and in test [3] were 1.85 µM, 3.01 µM and 2.62 µM, respectively.

`Cc1ccc(NCc2cn(-c3ccccc3)nc2-c2ccc(Cl)cc2)cc1`: the IC50 in test [1] is 2.08 µM; in test [2], 3.48 µM; in test [3], 3.11 µM.

On to `Fc1ccc(NCc2cn(-c3ccccc3)nc2-c2ccc(Br)cc2)cc1`, for which the IC50 in test [1] came out at 2.36 µM; in test [2] it was 4.18 µM; in test [3], 3.96 µM.

As to `Clc1ccc(NCc2cn(-c3ccccc3)nc2-c2ccc(Br)cc2)cc1`, the figures for the IC50 in test [1], in test [2] and in test [3] were 2.56 µM, 4.29 µM and 4.15 µM, respectively.

For the molecule `Brc1ccc(NCc2cn(-c3ccccc3)nc2-c2ccc(Br)cc2)cc1`, the IC50 was determined as 2.78 µM in test [1], 5.27 µM in test [2] and 5 µM in test [3].

Turning to `Cc1ccc(NCc2cn(-c3ccccc3)nc2-c2ccc(Br)cc2)cc1`, the IC50 in test [1] was 3.02 µM; in test [2], 5.98 µM; in test [3], 5.38 µM.

Take `Cc1ccc(-c2nn(-c3ccccc3)cc2CNc2ccc(F)cc2)cc1`: the values for the IC50 in test [1], in test [2] and in test [3] were 3.6 µM, 5.67 µM and 5.88 µM, respectively.

Turning to `Cc1ccc(-c2nn(-c3ccccc3)cc2CNc2ccc(Cl)cc2)cc1`, the IC50 in test [1] came out at 3.89 µM; in test [2] it was 6.01 µM; in test [3], 6.02 µM.

As to `Cc1ccc(-c2nn(-c3ccccc3)cc2CNc2ccc(Br)cc2)cc1`, the IC50 was found to be 4.15 µM in test [1], 6.76 µM in test [2] and 6.89 µM in test [3].

As for `Cc1ccc(NCc2cn(-c3ccccc3)nc2-c2ccc(C)cc2)cc1`, the results for the IC50 in test [1], in test [2] and in test [3] were 4.55 µM, 7.38 µM and 7.26 µM, respectively.

As for `COc1ccc(-c2nn(-c3ccccc3)cc2CNc2ccc(F)cc2)cc1`, the IC50 in test [1] came out at 4.02 µM; in test [2], 6.58 µM; in test [3], 5.98 µM.

With `COc1ccc(-c2nn(-c3ccccc3)cc2CNc2ccc(Cl)cc2)cc1`, the IC50 in test [1] is 4.28 µM; in test [2] it was 7.18 µM; in test [3], 6.25 µM.

As to `COc1ccc(-c2nn(-c3ccccc3)cc2CNc2ccc(Br)cc2)cc1`, the IC50 in test [1] amounted to 4.96 µM; in test [2], 8.06 µM; in test [3], 7.02 µM.

`COc1ccc(-c2nn(-c3ccccc3)cc2CNc2ccc(C)cc2)cc1`: the IC50 in test [1] came to 5.06 µM; in test [2] it was 8.38 µM; in test [3], 8.16 µM.

For `Cn1cnc2c(NCc3ccccc3)nc(NCCO)nc21` [OLOMOUCINE], the IC50 was 105 µM in test [2] and 130 µM in test [3].
